# Source: paper PMC9585582 (ACS Bio & Med Chem Au, 2022)
# Where two headings read alike, the source gives them in different places.
# Tests used:
# [1] = tested on: microtubules (taxane binding site) in living HeLa cells; assay: Competition binding assay with PB-GABA-Taxol in living HeLa cells; conditions: read-out: cellular Ki; PB-GABA-Taxol 1.5 μM, verapamil 100 μM, 37 °C, 4% FBS, 3 h, 60K cells/well
# [2] = biological target: cross-linked microtubules; conditions: cited from earlier work; for Kd: read-out: biochemical Kd; for Ki: read-out: biochemical Ki
# [3] = Cytotoxicity toward HeLa cells after 48 h by flow cytometry; assay type: cell-based; conditions: human
# [4] = tested on: microtubule network of HeLa cells; assay: Confocal microscopy of HeLa cells expressing mScarlet-α-Tubulin; assay type: cell-based; conditions: 1 h at 37 °C
# Outline: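 HeLa cells transiently transfected to express mScarlet-α-tubulin. Live cells were treated with microtubule modulators for 1 h at 37 °C, and microtubule-network phenotypes were imaged by confocal microscopy.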
# [5] = tested on: taxane binding site in living cells; conditions: read-out: Ki by confocal microscopy; cited from earlier work
# [6] = tested on: microtubules in living HeLa cells; assay: Allosteric modulator assay with PB-GABA-Taxol in living HeLa cells; assay type: binding; conditions: allosteric modulator model; PB-GABA-Taxol 1.5 μM, verapamil 100 μM, 3 h, 37 °C
# albumin = conditions: read-out: Kd for albumin; cited from earlier work
# [7] = biological target: purified GDP-bound microtubules; conditions: cited from earlier work
smiles,measurement,setting,value
CC(=O)O[C@H]1C(=O)[C@@]2(C)[C@H]([C@H](OC(=O)c3ccccc3)[C@]3(O)C[C@H](O)C(C)=C1C3(C)C)[C@]1(OC(C)=O)CO[C@@H]1C[C@@H]2O [baccatin III],Ki,[1],17000 ± 3000 nM
same,Kd,[2]; ref 21,6700 ± 2000 nM
CO[C@H]1C(=O)[C@]2(C)[C@@H](OC)C[C@H]3OC[C@@]3(OC(C)=O)[C@H]2[C@H](OC(=O)c2ccccc2)[C@]2(O)C[C@H](OC(=O)[C@H](O)[C@@H](NC(=O)OC(C)(C)C)c3ccccc3)C(C)=C1C2(C)C [cabazitaxel],Ki,[1],6 nM
same,Ki,[2]; ref 17,7.4 ± 0.9 nM
COc1cc2c(c(OC)c1OC)-c1ccc(OC)c(=O)cc1[C@@H](NC(C)=O)CC2 [colchicine],IC50 at 48 h,[3],20 ± 8 nM
same,fluorescent microtubule phenotype,[4],disrupted the microtubule network
CC(=O)O[C@@]12CO[C@@H]1C[C@H](O)[C@@]1(C)C(=O)[C@H](O)C3=C(C)[C@@H](OC(=O)[C@H](O)[C@@H](NC(=O)OC(C)(C)C)c4ccccc4)C[C@@](O)([C@@H](OC(=O)c4ccccc4)[C@H]21)C3(C)C [docetaxel],Ki,[1],16 nM
same,Kd,[2]; ref 17,6.8 ± 0.2 nM
same,Kd,[2]; ref 65,25 ± 0.4 nM
same,Ki,[2]; cross-linked microtubules,17 ± 6 nM
C/C(=C\c1csc(C)n1)[C@@H]1C[C@@H]2O[C@]2(C)CCC[C@H](C)[C@H](O)[C@@H](C)C(=O)C(C)(C)[C@@H](O)CC(=O)N1 [ixabepilone],Ki,[1],10 nM
same,Ki,[5],7.6 ± 1.6 nM
COc1cc2cc(c1Cl)N(C)C(=O)C[C@H](OC(=O)[C@H](C)N(C)C(C)=O)[C@]1(C)O[C@H]1[C@H](C)[C@@H]1C[C@@](O)(NC(=O)O1)[C@H](OC)/C=C/C=C(\C)C2 [maytansine],cooperativity factor α,[6],0.21
CC(=O)O[C@H]1C(=O)[C@@]2(C)[C@H]([C@H](OC(=O)c3ccccc3)[C@]3(O)C[C@H](OC(=O)[C@H](O)[C@@H](NC(=O)c4ccccc4)c4ccccc4)C(C)=C1C3(C)C)[C@]1(OC(C)=O)CO[C@@H]1C[C@@H]2O [paclitaxel],Ki,[1],22 nM
same,fluorescent microtubule phenotype,[4],enhanced the formation of long microtubule fibers
same,Kd,[2]; ref 65,70 ± 0.6 nM
same,Kd,[2]; ref 66,15 nM
same,Kd,[2]; ref 68,50 nM
same,Ki,[2]; cross-linked microtubules,27 ± 11 nM
same,Ki,[2]; ref 21,31 nM
same,Ki,[2]; ref 67,19 nM
same,Kd,albumin,120 nM
CC[C@]1(O)C[C@@H]2CN(CCc3c([nH]c4ccccc34)[C@@](C(=O)OC)(c3cc4c(cc3OC)N(C)[C@H]3[C@@](O)(C(=O)OC)[C@H](OC(C)=O)[C@]5(CC)C=CCN6CC[C@]43[C@@H]65)C2)C1 [vinblastine],cooperativity factor α,[6],0.18
same,Kd,[7],190 to 1000 nM
